Source: ChEMBL document CHEMBL1140888, “Synthesis, trypanocidal activity and docking studies of novel quinoxaline-N-acylhydrazones, designed as cruzain inhibitors candidates” (Bioorg Med Chem, 2009)

Legend:
[1] = system: Trypanosoma cruzi; assay: Antitrypanosomal activity against Trypanosoma cruzi Tulahuen 2 at 25 uM relative to nifurtimox; format: functional; details: read-out: GI
Method in brief: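 Epimastigotes of Tulahuen 2 strain exposed to 25 µM compound, up to 1% DMSO. A600 read right after inoculation (day 0) and at day 5. %inhibition = {1 − [(Ap − A0p)/(Ac − A0c)]} × 100 against drug-free control. Means of three independent experiments; nifurtimox as reference drug.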

[2] = system: J774; assay: Cytotoxicity against mouse J774 cells at 400 uM after 48 hrs by MTT assay; format: cell-based; details: j774, 48 h
Method in brief: (§1)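 J-774 macrophages seeded at 100.000 cells/well in RPMI 1640 with 20% heat-inactivated FCS, attached 48 h at 37 °C, 5% CO2. Exposed to 100, 200 or 400 µM for 48 h, washed with PBS, then MTT 0.4 mg/mL for 3 h at 37 °C. Formazan dissolved in DMSO, OD595 read. %cytotoxicity corrected for compound-in-medium blanks; triplicate wells, six growth controls.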

[3] = system: J774; assay: Cytotoxicity against mouse J774 cells after 48 hrs by MTT assay; format: cell-based; details: J774, 48 h; method in brief: as §1
[4] = system: Trypanosoma cruzi; assay: Antitrypanosomal activity against Trypanosoma cruzi Tulahuen 2; format: functional, organism-based
Method in brief: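 Epimastigotes of T. cruzi Tulahuen 2 grown with compound, up to 1% DMSO tolerated. Growth followed as absorbance at 600 nm at day 0 and day 5. Percent inhibition taken relative to drug-free control. IC50 determined only for compounds giving >80% inhibition at 25 µM. Means of three independent experiments; nifurtimox reference.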

[5] = Selectivity index, ratio of IC50 for mouse J774 cells to IC50 for Trypanosoma cruzi Tulahuen 2; format: toxicity, cell-based; details: J774 cells (versus Trypanosoma cruzi Tulahuen 2), read-out: Ratio IC50

SMILES	inhibition of growth at 25 µM [1]	further results
O=C(N/N=C/c1ccccc1)c1nc2ccccc2nc1-c1ccccc1	3%	
O=C(N/N=C/c1ccc(F)cc1)c1nc2ccccc2nc1-c1ccccc1	22%	
O=C(N/N=C/c1ccc(Br)cc1)c1nc2ccccc2nc1-c1ccccc1	40%	
O=C(N/N=C/c1ccncc1)c1nc2ccccc2nc1-c1ccccc1	0%	
CN(C)c1ccc(/C=N/NC(=O)c2nc3ccccc3nc2-c2ccccc2)cc1	29%	
O=C(N/N=C/c1ccc([N+](=O)[O-])cc1)c1nc2ccccc2nc1-c1ccccc1	19%	
O=C(N/N=C/c1ccccc1O)c1nc2ccccc2nc1-c1ccccc1	96%	Activity [2]: 14%; IC50 [3]: > 400 µM; IC50 [4]: 15.9 µM; selectivity ratio [5]: > 25.2
O=C(N/N=C/c1ccc(O)cc1)c1nc2ccccc2nc1-c1ccccc1	27%	
O=C(N/N=C/c1ccccn1)c1nc2ccccc2nc1-c1ccccc1	0%	
Cc1nc2ccccc2nc1C(=O)N/N=C/c1ccccc1O	81%	Activity [2]: 12%; IC50 [3]: > 400 µM; IC50 [4]: 20 µM; selectivity ratio [5]: > 20
O=C(N/N=C/c1ccc(Cl)cc1)c1nc2ccccc2nc1-c1ccccc1	53%	
CC(C)c1ccc(/C=N/NC(=O)c2nc3ccccc3nc2-c2ccccc2)cc1	36%	
O=C(N/N=C/c1ccccc1Cl)c1nc2ccccc2nc1-c1ccccc1	35%	
O=C(N/N=C/c1cccc(Cl)c1)c1nc2ccccc2nc1-c1ccccc1	47%	
O=C(N/N=C/c1ccco1)c1nc2ccccc2nc1-c1ccccc1	0%	
CC(=O)N1CCN(c2ccc(OCC3COC(Cn4ccnc4)(c4ccc(Cl)cc4Cl)O3)cc2)CC1 (centres undefined) [KETOCONAZOLE]		Activity [2]: 100%; IC50 [3]: < 50 µM; selectivity ratio [5]: < 5
CN(C/C=C/C#CC(C)(C)C)Cc1cccc2ccccc12 [TERBINAFINE]		Activity [2]: 100%; IC50 [3]: 88 µM; selectivity ratio [5]: 5.1
